# In the library only some 1.5% were active in any assay of this set; here they are far more common.
# SENP1 FRET inh – SENP1 (human) catalytic domain inhibition; Q9P0U3; recombinant SENP1 catalytic domain, CyPet-SUMO1-YPet FRET cleavage; inhibition, % at 10 µM; 0.21% of 360,000 active; AID 624204;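 active means inhibition at least 30% at 10 µM, raw YFP signal under a set limit, fluorescence ratio 0.5 to 1.5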;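 further: 0% = enzyme with DMSO and 100% = no enzyme wells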
# Target sequence (Q9P0U3 419-644 limits assumed): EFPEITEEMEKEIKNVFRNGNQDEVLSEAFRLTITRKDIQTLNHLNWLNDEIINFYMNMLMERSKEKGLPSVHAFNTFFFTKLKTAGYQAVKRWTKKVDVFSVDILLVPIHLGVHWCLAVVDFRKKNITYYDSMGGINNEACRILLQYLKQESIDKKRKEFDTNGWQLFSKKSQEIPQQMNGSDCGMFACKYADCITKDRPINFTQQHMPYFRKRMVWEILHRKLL
#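 System: Recombinant human SENP1 catalytic domain, His6-tagged | Incubation: Enzyme reaction for 50 min at room temperature, dark | Medium: Tris pH 8 with BME, BSA, NP40 and catalase | Also added: 25 nM SUMO1 FRET substrate | Compound: 10 µM single point, 0.5% DMSO | Measured by: FRET fluorescence in CFP and YFP emission channels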
# Myeloid diff MLP – promotes myeloid progenitor differentiation | ER-HoxA9 myeloid progenitors, lysozyme-GFP differentiation, flow cytometry | 1% of 360,000 active | calls only at 10 µM;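 active means normalized GFP-positive differentiation at or above the plate's own cutoff, the solvent-only control mean plus 3 SD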;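 further: cells exposed to compound for four days before flow analysis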
# VLA-4 inh – inhibition in a human VLA-4 binding assay; P13612; VLA-4 expressing cells, ligand binding flow cytometry; inhibition, % (about 7 µM as worked out from the volumes in the protocol); 0.2% of 330,000 active; in the data active means inhibition above about 50%
# Platelet DG rel – modulates dense granule release in human platelets | human platelet-rich plasma, SFLLRN dense granule ATP release, luminescence | inhibition, %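 (compounds screened at 7.5 µM in platelet-rich plasma)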 | 0.22% of 300,000 active | AID 1663;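 active means mean replicate score, as percent of positive control, at or above 50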
# Myeloid diff CP1 – myeloid differentiation induction | shares compounds with Myeloid diff MLP | ER-HoxA9 myeloid progenitors, GFP/Mac1 double-positive flow | calls only | 2% of 2,300 active;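 active means share of green or green-and-red cells above 9 and 9% in run 1 or 4 and 3% in run 2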
# GFP autofluor – compound fluorescence in myeloid differentiation counter-screen | AID 651707 | shares compounds with Myeloid diff MLP | fluorescence response, % (concentration not given with the values) | ER-HoxA9 myeloid progenitors, no estrogen, GFP autofluorescence flow cytometry; vehicle wells 0%, positive control 100% | 7.4% of 2,300 active;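 active means over 5% cells positive for green fluorescent reporter, or over 2% positive for both it and APC stain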;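 further: range taken on the double positive population between DMSO and positive control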
# Numbers without * were called inactive; i = inactive; ? = inconclusive; / = not tested or not shown; + = active, no number.
SMILES,SENP1 FRET inh,Myeloid diff MLP,VLA-4 inh,Platelet DG rel,Myeloid diff CP1,GFP autofluor
COc1ccc(Nc2nc(-c3ccc(OC)cc3)cs2)cc1,2.1,i,17.1,5.5,/,/
Cc1ccsc1C(=O)NN=C1CCCCCC1,0.6,i,11.0,-14.7,/,/
COc1ccc(CNC(=O)CCS(=O)(=O)c2ccc3c(c2)CC(C)N3C(=O)C2CC2)cc1 (stereo not given),0.8,i,-4.7,11.8,/,/
COc1cc(NCC(=O)Nc2cccc(S(=O)(=O)N3CCCCC3)c2)cc(OC)c1OC,1.5,+,-13.3,/,i,0.8
COc1cccc(C(=O)NC(=S)Nc2ccccc2N2CCCCC2)c1,1.9,+,-2.3,2.0,i,1.0
CCOC(=O)c1c(C)[nH]c(C(=O)COC(=O)/C=C/c2ccc(O)c(OC)c2)c1C,-44.8,i,-33.5,9.3,i,0.0
CN(C)S(=O)(=O)c1cccc(NC(=O)c2cccc(S(=O)(=O)N3CCCCCC3)c2)c1,1.5,+,/,/,i,0.5
CC(CNC(=O)Cn1ccc(N)nc1=O)c1ccccc1 (stereo not given),1.3,i,0.0,/,/,/
COc1cccc(C2NC(=O)CCC2[N+](=O)[O-])c1 (stereo not given),0.3,i,4.5,6.7,/,/
CCSc1ccccc1C(=O)Nc1ccc(S(=O)(=O)NC(C)=O)cc1,-0.5,i,-8.6,-3.7,/,/
COc1ccc(O)c(C2=Nc3ccccc3N=C(c3ccco3)C2)c1,9.8,/,17.2,13.0,/,/
COc1ccc(/C(C)=N/NC(=O)CNC(=O)CCc2ccccc2)c(OC)c1,-2.4,i,-1.8,-8.5,/,/
CC1(C)CC(=O)C/C(=N/NC(=O)c2ccc(-c3ccccc3)cc2)C1,-5.8,+,3.2,0.7,i,5.2*
O=S(=O)(c1ccc2c(c1)OCCO2)N1CCN(c2nc3ccccc3s2)CC1,2.8,i,6.5,-7.7,i,0.0
O=C1COc2ccc(C(=O)NCc3ccco3)cc2N1,1.7,i,17.2,-0.9,i,0.4
c1coc(C2Nc3ccccc3-c3nc4ccccc4n32)c1 (stereo not given),-2.2,i,20.6,11.1,i,0.8
O=C(CCc1nc(-c2ccccc2F)no1)NC1CCN(Cc2ccccc2)CC1,-2.3,i,3.7,8.9,i,0.0
COc1ccc(-n2c(O)c(/C=N/NS(=O)(=O)c3ccc(C)c([N+](=O)[O-])c3)c3ccccc3c2=O)cc1OC,31.8,i,-102.8,-0.4,/,/
CC(C)(C)C(=O)CSc1nnc(Nc2ccccc2)s1,1.6,i,5.6,-5.9,/,/
S=C(Nc1ccc(Oc2ccccc2)cc1)N(CCCN1CCOCC1)Cc1ccccn1,0.9,+,3.1,5.4,i,0.0
CC1(C)Cc2c(cnn2-c2ccccc2)C(NC(=O)C2(C(N)=O)CC2)C1 (stereo not given),1.8,+,15.0,-2.1,i,0.3
COc1cccc(Oc2c(C)oc3c(CN4CCCC4)c(O)ccc3c2=O)c1,1.0,i,3.6,-0.4,i,0.0
O=C(c1ccco1)N1CC2(CC(c3ccc(Cl)cc3)=NO2)CN1Cc1ccc(Br)cc1 (stereo not given),0.7,i,/,/,i,0.0
S=c1[nH]nc(Cc2cccs2)n1-c1ccccc1,-0.1,i,-10.3,-3.9,/,/
Cc1cc(C)cc(NC(=O)C2CCCC2)c1,0.4,+,19.9,2.2,i,0.0
SMILES,SENP1 FRET inh,Myeloid diff MLP,VLA-4 inh,Platelet DG rel,Myeloid diff CP1,GFP autofluor
COc1cccc(CNC(=O)C(CCSC)NS(=O)(=O)c2ccc3c(c2)oc(=O)n3C)c1 (stereo not given),1.3,i,-10.3,-0.7,i,5.8*
Cc1ccc(/C=N/NC(=O)c2cc3c(s2)CCCC3)o1,-3.9,i,2.9,/,i,0.3
COc1ccc(S(=O)(=O)N2CCC(C(=O)Nc3ccc4c(c3)OCCO4)CC2)cc1OC,1.9,i,-7.5,-0.4,/,/
CCOc1ccc(/C=N/NC(=O)c2ccccc2Cl)cc1CN1CC2CC(C1)c1cccc(=O)n1C2 (stereo not given),-3.5,i,0.5,/,i,0.0
COCCNC(=O)C(c1ccc(F)cc1)N(C(=O)CCC(=O)Nc1ccccn1)c1cccc(C)c1 (stereo not given),1.1,i,24.0,-1.5,/,/
COc1ccc(NC(=O)N(C)C[C@H]2Oc3ccc(NC(=O)CCN4CCOCC4)cc3C(=O)N([C@@H](C)CO)C[C@H]2C)cc1,0.5,i,7.4,/,/,/
CC(=O)NCC1(O)CCCC(C)C1 (stereo not given),-0.1,i,2.5,2.4,/,/
Cc1cccc(NC(=O)CSc2nc(C)nc3c2c(=O)n(C)c(=O)n3C)c1,-1.4,i,/,/,/,/
C=CCNc1nc2ccccc2nc1NS(=O)(=O)c1cccs1,-14.4,i,5.5,-2.7,/,/
O=c1c2ccccc2c(/C=N/NS(=O)(=O)c2ccccc2)c(O)n1-c1ccccn1,38.6,i,-1.8,-0.1,i,0.0
O=C(NCCCn1ccnc1)NC(C(F)(F)F)C(F)(F)F,-0.1,i,13.8,-3.5,i,0.0
COc1ccccc1CC1(C)NC(=O)N(CC(=O)N2CC(C)OC(C)C2)C1=O (stereo not given),0.9,i,8.8,5.9,i,0.3
Cc1cc(=O)oc(C)c1C(=O)NCCC(C)C,1.3,i,-0.5,-9.9,/,/
CCOC(=O)CNC(=O)C1COc2ccccc2O1 (stereo not given),0.8,i,11.6,0.1,/,/
CCc1nc2ccc(C(=O)N3CCN(S(=O)(=O)CC)CC3)cn2c1N(C)C(=O)c1cccc(OC)c1,1.8,i,/,/,/,/
COc1ccc(NCC(=O)n2c(C)c(C)c3ccccc32)cc1OC,-1.8,i,0.0,9.1,/,/
COc1ccc(/C=C2\C(=O)NCC(=O)N2Cc2ccccc2)cc1,-0.1,+,27.9,-1.8,i,0.0
O=C1/C(=C\c2c(NCCOCCO)nc3ccccn3c2=O)SC(=S)N1Cc1ccco1,74.3,i,-57.1,12.2,/,/
CCC(=O)NN1CCN(c2ccncc2S(=O)(=O)N2CCCCC2)CC1,0.4,i,11.5,3.6,/,/
COc1cccc(C2CC(c3ccccc3)=NN2S(=O)(=O)c2ccc(C)cc2)c1OC (stereo not given),-51.1,+,i,-3.1,i,92.7*
O=C(NCCc1c[nH]c2ccccc12)c1ccc([N+](=O)[O-])o1,-19.4,+,/,/,i,1.1
COc1cc(Cn2c3ccc(NC(=O)CCc4cccnc4)cc3c(=O)n2C)ccc1F,6.8,i,/,/,/,/
COc1cccc(CNC(=O)COC(=O)c2ccc(N3CCCC3=O)cc2)c1,2.5,i,/,/,/,/
O=C(c1ccc(Cl)cc1)c1cc([N+](=O)[O-])ccc1N1CCOCC1,-2.3,?,14.6,1.0,/,/
CCCCc1c(CCC)c(=N)c2ccccc2n1C,0.6,i,-0.8,2.7,i,0.0
O=C(NCCCn1ccnc1)C(=O)NC1CCCCC1,0.3,+,10.2,/,i,1.1
